# Bioassay records deposited in PubChem BioAssay by several laboratories.
# This is a sample that favours compounds with a hit; in the whole collection about 1.9% have one here.
# Calb FLC: affects C. albicans growth with fluconazole; C. albicans CaCi-2 (fluconazole-resistant clinical isolate) + fluconazole, Alamar Blue growth, 48 h; hit rate 0.57% among 300,000; growth inhibition, % (test concentration not listed);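 active means growth inhibition above about 58% in most replicates, limit read from the data, passing the limit was not always enough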;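 further: all wells also contain fluconazole at 8 µg/ml as a sub-toxic cotreatment; 0% = median of DMSO wells and 100% = median of geldanamycin control wells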
# HIF activator: HIF pathway transcriptional activation; AID 1910; U2OS HRE-luciferase reporter, luminescence; normalized: DMSO 0%, desferrioxamine 100%; activation, % at 7.5 µM (by protocol); hit rate 0.32% among 300,000;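 active means mean activation of at least 10% of the iron chelator positive control signal, with at least half of replicates also reaching 10%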
# Neddyl block: blocks human cullin neddylation | hit rate 0.58% among 360,000 | inhibition, % at 25 µM | TR-FRET cullin neddylation, biochemical | P61081+Q13564; in the data active means inhibition above about 36%
# Target sequence (P61081 whole entry, looked up): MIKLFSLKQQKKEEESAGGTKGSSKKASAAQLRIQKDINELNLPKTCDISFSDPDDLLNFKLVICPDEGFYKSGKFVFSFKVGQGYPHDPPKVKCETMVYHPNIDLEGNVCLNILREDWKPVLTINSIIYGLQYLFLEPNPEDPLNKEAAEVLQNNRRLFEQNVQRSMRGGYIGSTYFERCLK
# Target sequence (Q13564 whole entry, looked up): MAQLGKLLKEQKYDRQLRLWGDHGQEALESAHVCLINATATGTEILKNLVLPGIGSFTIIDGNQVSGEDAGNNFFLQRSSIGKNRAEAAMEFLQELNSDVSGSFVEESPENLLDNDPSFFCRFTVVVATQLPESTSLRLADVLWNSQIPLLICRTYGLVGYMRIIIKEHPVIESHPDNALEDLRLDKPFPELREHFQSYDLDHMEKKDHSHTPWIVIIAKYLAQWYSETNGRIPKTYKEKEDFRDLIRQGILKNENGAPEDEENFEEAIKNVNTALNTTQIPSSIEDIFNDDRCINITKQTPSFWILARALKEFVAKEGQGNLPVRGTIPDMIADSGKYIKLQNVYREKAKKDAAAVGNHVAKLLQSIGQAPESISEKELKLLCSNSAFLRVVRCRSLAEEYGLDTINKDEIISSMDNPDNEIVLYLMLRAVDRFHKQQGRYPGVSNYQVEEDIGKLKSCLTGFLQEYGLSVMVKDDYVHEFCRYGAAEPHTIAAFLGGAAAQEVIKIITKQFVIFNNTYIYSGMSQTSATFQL
# FXN GAA850 act: increases GAA850 frataxin promoter reporter activity; activation, % at 6 µM; hit rate 0.56% among 360,000; HEK293 lucGAA850 FXN promoter luciferase reporter, 24 h; percent of 10 µM SAHA response; AID 540364;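 active means activation above the average of all compounds screened plus 3 SD, cutoff fixed separately per campaign, cut at about 7.5% in these data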;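 further: 0% = DMSO wells and 100% = 10 µM SAHA wells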
# proCasp3 act: activators of human procaspase-3 | P42574 | activation, % at 8.5 µM | recombinant procaspase-3 D3A, Ac-DEVD-pNA absorbance 405 nm | AID 463141 | hit rate 0.11% among 330,000;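 active means activation above the mean of all tested compounds plus 3 SD, cut at about 21% in these data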;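 further: 0% = DMSO alone and 100% = DMSO wells spiked with extra 5 µM PC-3 D3A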
#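 Test system: Procaspase-3 D3A mutant, all three cleavage aspartates alanine | Dosing: Single dose, 8.5 µM nominal compound, 0.8% DMSO | Schedule: 1 h preincubation, 2 h reaction | Technique: 405 nm absorbance of p-nitroaniline, reads at 0 and 120 min | Repeats: One well per compound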
# procasp7 counter: activates human procaspase-7, counter-screen for procaspase-3 activators. P55210. recombinant procaspase-7, Ac-DEVD-pNA absorbance 405 nm; D23A/D198A/D206A triple mutant, cannot self-cleave; scale: DMSO 0, 5 µM enzyme 100. activation, % at 8.5 µM. hit rate 0.093% among 330,000;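 active means percent activation above the screen-wide mean plus 3 SD, cut at about 25% in these data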
#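 buffer or medium = Zinc-free HEPES/NaCl buffer, pH 7.4 | material = Procaspase-7 triple mutant (PC-7 D3A) | input = 2 µM procaspase-7 mutant as dispensed | signal = Epi-absorbance of released pNA at 405 nm, two timepoints | timing = 1 h preincubation, 2 h reaction | replicates = singlicate compound testing | evaluation = % activation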
# Starred values were filed as active, the others as inactive; nt = no result shown.
SMILES,Calb FLC,HIF activator,Neddyl block,FXN GAA850 act,proCasp3 act,procasp7 counter
CCN(CC(=O)Nc1ccc(NC(C)=O)cc1)C(=O)/C=C/c1ccccc1,-6,0,-5,2,-5,-2
Nc1ccccc1C(=O)NNC(=O)C(=O)/C=C(\O)c1ccccc1,25,4,47*,1,-2,1
Cc1ccc(NC(=O)CCC(=O)N/N=C/c2ccc(O)cc2O)cc1,4,135*,6,-4,2,2
CC(C)NC(=O)c1cc(C2CCCCN2C(=O)OCCF)on1 (stereo not drawn),nt,nt,-1,0,nt,nt
O=c1[nH]c(NC2CCCCC2)nnc1Cc1ccccc1,-3,0,-6,0,0,-8
CCOC(=O)c1sc(Nc2nc3c(OC)cccc3s2)nc1C,78*,4,-50,5,-63,-66
O=C(N/N=C/c1ccc2c(c1)OCO2)c1cccs1,0,4,8,7,1,-21
O=C1NC2(CCC3(CC2)OCCO3)NN1c1ccc(Cl)cc1,106*,1,7,2,-5,1
COCc1cc(C)nc2sc(C(=O)Nc3ccccc3C)c(N)c12,9,-1,43*,2,0,-3
O=C(Nc1ccc2oc(-c3ccccc3Cl)nc2c1)c1ncn[nH]1,46,1,31,4,-6,-1
CCc1nn2c(N3CCOCC3)cc(C)nc2c1-c1ccc(F)cc1,2,0,-174,-1,5,6
CC(C)(C)c1csc(NNC(=O)c2ccc(Br)cc2)n1,-16,11*,2,2,-6,-20
O=C(CCNC(=O)c1ccccc1Cl)Nc1ccc(S(=O)(=O)N2CCOCC2)cc1,nt,nt,-12,-1,nt,nt
CC(C)(C)OC(=O)N[C@@H](Cc1ccccc1)c1nnc(S(=O)(=O)Cc2ccccc2)o1,nt,nt,nt,nt,-19,-19
COc1ccc(Cc2c(-c3cccc(Cl)c3)nc3ccc(C)cn23)c(C)c1,nt,nt,5,nt,nt,nt
CC(=O)NC(c1ccccc1)c1nc(-c2cccc(F)c2)cs1 (stereo not drawn),nt,nt,-6,4,nt,nt
Cc1nonc1C(=O)N/N=C/c1ccc([N+](=O)[O-])o1,82*,3,-21,-1,-10,-12
CCOC(=O)C1=C(C)NC(=O)NC1/C=C/c1ccccc1OC (stereo not drawn),-11,-1,-9,4,2,6
CCOC(=O)c1c(C)nc2ccc(C)cn12,7,0,4,3,8,9
COc1cc2nc(Nc3ccc(C)c(Cl)c3)nc(N)c2cc1OC,-6,-2,48*,-3,-1,-1
Cc1ccc(C)c(SCC(=O)Nc2cccnc2Cl)c1,123*,-1,0,0,4,4
CCN(CC(=O)Nc1c(F)cccc1F)C(=O)c1cccc(S(=O)(=O)N2CCCc3ccccc32)c1,nt,nt,-8,0,nt,nt
CCCCN1CC(N2CCN(Cc3ccccc3)CC2)CS1(=O)=O (stereo not drawn),nt,nt,5,nt,nt,nt
COc1ccc(N/N=C(/N=Nc2nc(C)cc(=O)[nH]2)c2ccccc2)cc1,-12,143*,-41,-10,-3,-7
O=C(NNC(=S)NC(=O)c1ccccc1)c1ccc([N+](=O)[O-])cc1,84*,0,-15,0,-6,-26
SMILES,Calb FLC,HIF activator,Neddyl block,FXN GAA850 act,proCasp3 act,procasp7 counter
COc1coc(C(O)CN)cc1=O (stereo not drawn),-3,0,2,-1,3,-9
Cc1ccnc(Nc2nc(-c3ccc(O)cc3)cs2)c1,33,3,2,3,12,5
COc1ccc(C(NC(=O)c2cccnc2)c2cc(Cl)c3cccnc3c2O)cc1OC (stereo not drawn),7,12*,18,-6,3,3
c1ccc(CCCCN2C(Nc3ccccc3)=NC[C@@H]2Cc2ccccc2)cc1,nt,nt,-2,0,-2,-10
CSCCC(NC(=O)c1ccccc1)C(=O)N1CCN(C(C)=O)CC1 (stereo not drawn),nt,nt,-12,2,-5,10
CC1=NN2C(=N)/C(=C\c3cc(C)n(Cc4ccccc4)c3C)C(=O)N=C2S1,9,55*,11,2,-6,-8
CCOc1ccc(-c2n[nH]c(C)c2-c2ccccc2OC)c(O)c1,-4,1,25,-2,-9,2
Cc1ccc(C(C)C)c(OCc2ccc(C(=O)N/N=C/c3ccc(O)cc3O)cc2)c1,1,3,44*,-9,-15,-31
CC(=O)Nc1ccc(NC(=O)C2CCC(N3C(=O)C4C5C=CC(C6CC56)C4C3=O)CC2)cc1 (stereo not drawn),-4,-1,-9,0,-1,13
COc1ccc(-c2cc(-c3c(O)c(OC)c4occc4c3OC)[nH]n2)cc1OC,71,nt,1,7,0,2
COc1ccc(/C=C/c2ccc(=O)n(Cc3ccccc3)n2)cc1,-7,-1,49*,-3,3,13
CCOC(=O)C(=Cc1ccc2c(c1)OCO2)c1ccccc1,nt,nt,-4,3,nt,nt
Cc1nn(C)cc1C(C(=O)NC1CCCCC1)N(Cc1ccccc1Cl)C(=O)c1cnccn1 (stereo not drawn),78*,0,5,1,-1,10
COc1ccc(NC(=O)CSc2nc3ccsc3c(=O)n2CCC(=O)O)cc1,nt,nt,-1,2,nt,nt
O=C(Cc1cccc(NC(=O)C2CCCN(C(=O)C3CCCC3)C2)c1)Nc1cccc(C(=O)N2CCCCC2)c1 (stereo not drawn),nt,nt,5,-1,nt,nt
CCN(CC)c1ccc(/C=C2\SC(=O)N(C(C)C)C2=O)o1,-6,-5,-3,14*,-7,-19
COc1cccc(NC(=O)c2cc(-c3ccco3)nc3ccccc23)c1,0,0,38*,0,-5,-12
O=C(Oc1c(Cl)cc(Cl)c2cccnc12)N1CCCCC1,20,0,-13,0,8,-4
CS(=O)(=O)N1N=C(c2ccc(Br)cc2)CC1c1ccc2c(c1)OCO2 (stereo not drawn),-2,4,-9,12*,4,1
O=C(Nc1nnc(-c2ccco2)o1)c1cccc(Cl)c1,87*,0,6,-1,2,-5
OC(C1=CC(=Cc2ccncc2)c2ccccc21)c1ccncc1 (stereo not drawn),nt,nt,-44,-1,nt,nt
Cc1nn(C)cc1C(C(=O)NC1CCCCC1)N(Cc1ccc(F)cc1)C(=O)c1cnccn1 (stereo not drawn),7,0,-6,3,2,7
